Experimental data: ChEMBL document CHEMBL4308898, “Synthesis and biological evaluation of arylpiperazine derivatives as potential anti-prostate cancer agents” (Bioorg Med Chem, 2019)
Calls of active or inactive are those of the source. The rule behind the calls is not given here.

Key:
RWPE-1 = assay: Antiproliferative activity against human RWPE1 cells after 24 hrs by CCK-8 assay; type: cell-based; details: RWPE-1, 24 h
Method in brief: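 RWPE-1 grown in DMEM with 10% FBS, penicillin 100 U/mL and streptomycin 0.1 mg/mL at 37 °C, 5% CO2. Log-phase cells seeded at 1 × 10^5 cells/mL, cultured 24 h, then exposed to various compound concentrations for 24 h. CCK-8 added, 1 h at 37 °C, absorbance read at 450 nm. Inhibition = (1 − OD treated/OD control) × 100%. IC50 by linear regression of concentration-response curves. Three independent experiments.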

DU-145 = assay: Antiproliferative activity against human DU145 cells after 24 hrs by CCK-8 assay; type: functional, cell-based; details: DU-145, 24 h
Method in brief: (§1)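 Media with 10% FBS plus penicillin/streptomycin: RPMI1640 (DU145), F12 (LNCaP), DMEM (PC-3). Log-phase cells seeded at 1 × 10^5 cells/mL and grown 24 h at 37 °C, 5% CO2, then given various compound concentrations for 24 h. CCK-8 added for 1 h, absorbance read at 450 nm. Inhibition = (1 − OD treated/OD control) × 100%. IC50 from linear regression; three independent experiments.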

PC-3 = assay: Antiproliferative activity against human PC3 cells after 24 hrs by CCK-8 assay; type: functional, cell-based; details: PC-3, 24 h; method in brief: as §1
LNCaP = assay: Antiproliferative activity against human LNCAP cells after 24 hrs by CCK-8 assay; type: functional, cell-based; method in brief: as §1
[1] = molecular target: T1, Androgen receptor (Homo sapiens) (UniProt P10275); details: at 10 µM
T1 sequence (whole entry): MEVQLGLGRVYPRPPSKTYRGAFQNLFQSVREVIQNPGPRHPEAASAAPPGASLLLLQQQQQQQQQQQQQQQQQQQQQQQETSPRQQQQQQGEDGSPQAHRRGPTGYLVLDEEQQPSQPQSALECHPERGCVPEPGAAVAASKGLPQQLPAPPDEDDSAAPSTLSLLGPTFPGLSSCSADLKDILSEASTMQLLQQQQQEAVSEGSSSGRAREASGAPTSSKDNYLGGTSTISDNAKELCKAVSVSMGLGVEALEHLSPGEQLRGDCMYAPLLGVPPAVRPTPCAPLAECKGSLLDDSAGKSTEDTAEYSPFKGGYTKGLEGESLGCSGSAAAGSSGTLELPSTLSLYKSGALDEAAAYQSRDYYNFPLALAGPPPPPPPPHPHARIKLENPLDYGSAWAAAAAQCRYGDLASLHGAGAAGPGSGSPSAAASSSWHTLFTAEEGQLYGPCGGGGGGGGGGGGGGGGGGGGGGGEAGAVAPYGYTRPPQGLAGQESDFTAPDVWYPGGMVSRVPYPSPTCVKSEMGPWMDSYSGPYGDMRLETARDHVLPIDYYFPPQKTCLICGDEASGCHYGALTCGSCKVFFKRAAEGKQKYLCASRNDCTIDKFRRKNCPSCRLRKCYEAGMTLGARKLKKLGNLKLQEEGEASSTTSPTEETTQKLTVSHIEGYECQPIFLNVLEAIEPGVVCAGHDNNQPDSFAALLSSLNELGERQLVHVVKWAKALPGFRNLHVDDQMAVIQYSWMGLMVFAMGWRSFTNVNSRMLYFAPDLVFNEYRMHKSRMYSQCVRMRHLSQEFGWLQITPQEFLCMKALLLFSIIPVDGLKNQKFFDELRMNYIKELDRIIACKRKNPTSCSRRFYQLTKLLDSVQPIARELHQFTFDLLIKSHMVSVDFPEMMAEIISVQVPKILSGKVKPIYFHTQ

Androgen receptor = molecular target: T2, Androgen receptor (Rattus norvegicus, UniProt P15207); assay: Displacement of fluormone-AL Green from His-tagged/GST-fused recombinant rat androgen receptor LBD expressed in insect cells measured after 4 hrs by fluorescence polarization assay
T2 sequence (P15207 whole entry): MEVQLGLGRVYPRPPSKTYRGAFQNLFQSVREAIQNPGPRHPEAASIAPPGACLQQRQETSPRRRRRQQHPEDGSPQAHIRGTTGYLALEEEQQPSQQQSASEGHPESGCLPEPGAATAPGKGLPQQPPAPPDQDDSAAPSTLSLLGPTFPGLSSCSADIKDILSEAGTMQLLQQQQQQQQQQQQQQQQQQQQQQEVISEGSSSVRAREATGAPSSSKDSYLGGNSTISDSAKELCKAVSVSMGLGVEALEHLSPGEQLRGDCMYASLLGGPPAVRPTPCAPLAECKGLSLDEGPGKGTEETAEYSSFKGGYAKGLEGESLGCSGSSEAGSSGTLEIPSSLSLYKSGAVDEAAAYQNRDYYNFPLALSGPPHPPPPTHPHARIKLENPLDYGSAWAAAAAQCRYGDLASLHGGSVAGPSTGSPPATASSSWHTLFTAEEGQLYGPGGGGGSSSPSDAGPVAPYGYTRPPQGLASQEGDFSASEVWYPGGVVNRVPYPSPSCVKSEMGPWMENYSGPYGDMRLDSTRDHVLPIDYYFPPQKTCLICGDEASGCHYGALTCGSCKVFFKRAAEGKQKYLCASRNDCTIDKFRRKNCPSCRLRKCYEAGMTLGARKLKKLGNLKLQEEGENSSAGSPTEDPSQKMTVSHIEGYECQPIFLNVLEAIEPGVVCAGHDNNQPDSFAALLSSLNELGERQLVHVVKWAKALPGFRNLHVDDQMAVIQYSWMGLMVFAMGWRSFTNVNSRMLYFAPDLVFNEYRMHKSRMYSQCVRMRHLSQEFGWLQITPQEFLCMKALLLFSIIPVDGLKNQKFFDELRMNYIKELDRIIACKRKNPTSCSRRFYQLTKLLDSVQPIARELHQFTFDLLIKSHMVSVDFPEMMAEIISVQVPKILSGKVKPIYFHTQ

Compound | IC50 (RWPE-1) [µM] | IC50 (DU-145) [µM] | IC50 (PC-3) [µM] | IC50 (LNCaP) [µM] | inhibition [1] | IC50 (Androgen receptor) [µM]
c1ccc(N2CCN(Cc3ccc(CCOc4cccc5c4CCCC5)cc3)CC2)cc1 | 27.8 | 12.2 | 17.7 | 19.3 | – | –
CCOc1ccc(OCCc2ccc(CN3CCN(c4ccccc4)CC3)cc2)cc1 | > 50 | 14.2 | > 50 | > 50 | – | –
CC(C)(C)NC(=O)[C@H]1CC[C@H]2[C@@H]3CC[C@H]4NC(=O)C=C[C@]4(C)[C@H]3CC[C@]12C [FINASTERIDE] | – | 14.5 | – | 13.5 | – | –
N#Cc1ccccc1OCCc1ccc(CN2CCN(c3ccccc3)CC2)cc1 | > 50 | 2.51 | > 50 | > 50 | 32.1% | –
CC(C)c1ccc(OCCc2ccc(CN3CCN(c4ccccc4)CC3)cc2)cc1 | > 50 | 6.4 | > 50 | > 50 | 40.2% | –
FC(F)(F)c1ccccc1OCCc1ccc(CN2CCN(c3ccccc3)CC2)cc1 | > 50 | 9.43 | > 50 | 32.2 | – | –
c1ccc(OCCc2ccc(CN3CCN(c4ccccc4)CC3)cc2)cc1 | > 50 | 9.82 | 8.2 | 6.67 | 40.6% | –
Fc1ccccc1OCCc1ccc(CN2CCN(c3ccccc3)CC2)cc1 | 19.7 | 7.21 | 48.8 | 17.8 | – | –
Clc1ccc(OCCc2ccc(CN3CCN(c4ccccc4)CC3)cc2)cc1Cl | > 50 | 5.36 | 23 | 19.8 | 41.1% | –
O=[N+]([O-])c1ccc(OCCc2ccc(CN3CCN(c4ccccc4)CC3)cc2)cc1 | 3.87 | 8.74 | 9.23 | 8.51 | 50.1% | 3.82
N#Cc1ccc(OCCc2ccc(CN3CCN(c4ccccc4)CC3)cc2)cc1 | > 50 | 46.2 | 1.05 | 43.6 | 47.2% | 4.22
COc1ccccc1OCCc1ccc(CN2CCN(c3ccccc3)CC2)cc1 | > 50 | > 50 | > 50 | > 50 | – | –
CC(C)(C)c1ccc(OCCc2ccc(CN3CCN(c4ccccc4)CC3)cc2)cc1 | 21.1 | 28 | 4.86 | 17.9 | – | –
Fc1ccc(OCCc2ccc(CN3CCN(c4ccccc4)CC3)cc2)cc1 | 4.62 | 6.86 | 5.7 | 7.83 | 35.1% | –
COc1ccc(OCCc2ccc(CN3CCN(c4ccccc4)CC3)cc2)cc1 | > 50 | 9.79 | 8.95 | 7.46 | 67.1% | 1.15
N#Cc1ccc(OCCc2ccc(CN3CCN(c4ccccc4)CC3)cc2)c(F)c1 | > 50 | 0.77 | > 50 | > 50 | 24.5% | –
FC(F)(F)c1ccc(OCCc2ccc(CN3CCN(c4ccccc4)CC3)cc2)cc1 | 13.2 | 4.81 | 4.96 | 8.76 | 48.2% | 4.03
Clc1ccccc1OCCc1ccc(CN2CCN(c3ccccc3)CC2)cc1 | > 50 | 38.6 | > 50 | > 50 | – | –
Clc1ccc(OCCc2ccc(CN3CCN(c4ccccc4)CC3)cc2)cc1 | 4.76 | 9.2 | 3.59 | 8.64 | 32.4% | –
c1ccc(N2CCN(Cc3ccc(CCOc4ccc5c(c4)CCCC5)cc3)CC2)cc1 | > 50 | 40.4 | > 50 | > 50 | – | –
Cc1ccc(OCCc2ccc(CN3CCN(c4ccccc4)CC3)cc2)cc1 | > 50 | 10.1 | 1.47 | 5.62 | 54.7% | 3.66
Clc1cc(Cl)cc(OCCc2ccc(CN3CCN(c4ccccc4)CC3)cc2)c1 | 47.2 | 13.2 | 10.1 | 19.4 | – | –
C[C@]12C=CC3=C4CCC(=O)C=C4CC[C@H]3[C@@H]1CC[C@@]2(C)O | – | – | – | – | inactive | –
Cc1cc(C)cc(OCCc2ccc(CN3CCN(c4ccccc4)CC3)cc2)c1 | 4.86 | 3.44 | 2.99 | 7.43 | 16.7% | –
COc1ccccc1N1CCN(CC(O)COc2cccc3ccccc23)CC1 (stereo unspecified) [NAFTOPIDIL] | > 50 | – | – | – | – | –
Brc1ccccc1OCCc1ccc(CN2CCN(c3ccccc3)CC2)cc1 | > 50 | 11.6 | > 50 | 41.9 | – | –
c1ccc(N2CCN(Cc3ccc(CCOc4cccc5ccccc45)cc3)CC2)cc1 | 12.2 | 16 | 4.72 | 8.92 | 32.5% | –
Cc1ccc(OCCc2ccc(CN3CCN(c4ccccc4)CC3)cc2)cc1C | 12.3 | 15.6 | 6.72 | 17.6 | – | –
Brc1ccc(OCCc2ccc(CN3CCN(c4ccccc4)CC3)cc2)cc1 | 15.7 | 10.1 | 6.69 | 13.5 | – | –
Cc1ccccc1OCCc1ccc(CN2CCN(c3ccccc3)CC2)cc1 | > 50 | 29.2 | 15.1 | 34.9 | – | –
